# Source: ChEMBL document CHEMBL1144568, “Synthesis of novel potent hepatitis C virus NS3 protease inhibitors: discovery of 4-hydroxy-cyclopent-2-ene-1,2-dicarboxylic acid as a N-acyl-L-hydroxyproline bioisostere” (Bioorg Med Chem, 2007)
# Assay: Inhibition of full length HCV NS3/4A protease
# Design: species or system Hepacivirus hominis
# Outline: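 30 min room-temperature preincubation with inhibitor, then FRET substrate RET S1 at 2 µM final. Activity followed continuously 20 min (ex 355/em 500 nm); IC50 by non-linear fit, Ki derived from IC50.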
row,Compound,Ki [nM]
1,C=C[C@@H]1C[C@]1(NC(=O)C1CC(Oc2cc(-c3ccccc3)nc3cc(OC)ccc23)C=C1C(=O)N[C@H](C(=O)N[C@H](C(=O)OC)C1CCCCC1)C(C)(C)C)C(=O)OC(C)(C)C (some centres undefined),> 2000
2,CC[C@H](NC(=O)C1CC(Oc2cc(-c3ccccc3)nc3cc(OC)ccc23)C=C1C(=O)N[C@H](C(=O)N[C@H](C(=O)OC)C1CCCCC1)C(C)C)C(=O)O (some centres undefined),523
3,C=C[C@@H]1C[C@]1(NC(=O)C1CC(Oc2cc(-c3ccccc3)nc3cc(OC)ccc23)C=C1C(=O)N[C@H](C(=O)N(C)[C@H](C(=O)NC)C1CCCCC1)C(C)(C)C)C(=O)O (some centres undefined),> 5000
4,CC[C@H](NC(=O)C1CC(Oc2cc(-c3ccccc3)nc3cc(OC)ccc23)C=C1C(=O)N[C@H](C(=O)N[C@H](C(=O)OC)C1CCCCC1)C(C)(C)C)C(=O)O (some centres undefined),503
5,CCC[C@H](NC(=O)[C@H]1C[C@H](Oc2cc(-c3ccccc3)nc3cc(OC)ccc23)C=C1C(=O)N[C@H](C(=O)N[C@H](C(=O)OC)C1CCCCC1)C(C)C)C(=O)O,2560
6,CC[C@H](NC(=O)[C@@H]1C[C@@H](Oc2cc(-c3ccccc3)nc3cc(OC)ccc23)C=C1C(=O)N[C@@H](C(=O)N[C@@H](C(=O)OC)C1CCCCC1)C(C)C)C(=O)O,> 2000
7,C=C[C@@H]1C[C@]1(NC(=O)C1CC(Oc2cc(-c3ccccc3)nc3cc(OC)ccc23)C=C1C(=O)N[C@H](C(=O)N[C@H](C(=O)NC)C1CCCCC1)C(C)(C)C)C(=O)OC(C)(C)C (some centres undefined),> 2000
8,CCC[C@H](NC(=O)[C@H]1C[C@H](Oc2cc(-c3ccccc3)nc3cc(OC)ccc23)C=C1C(=O)N[C@H](C(=O)N[C@H](C(=O)OC)C1CCCCC1)C(C)(C)C)C(=O)O,> 2000
9,CC[C@H](NC(=O)C1CC(Oc2cc(-c3ccccc3)nc3cc(OC)ccc23)C=C1C(=O)N[C@H](C(=O)OC)C(C)C)C(=O)O (some centres undefined),> 2000

# Compounds with a lower Ki, results first:
row,Ki [nM],Compound
1,280,CC[C@H](NC(=O)C1CC(Oc2cc(-c3ccccc3)nc3cc(OC)ccc23)C=C1C(=O)N[C@H](C(=O)N[C@H](C(=O)NC)C1CCCCC1)C(C)(C)C)C(=O)O (some centres undefined)
2,108,C=C[C@@H]1C[C@]1(NC(=O)[C@H]1C[C@H](Oc2cc(-c3ccccc3)nc3cc(OC)ccc23)C=C1C(=O)N[C@H](C(=O)N[C@H](C(=O)OC)C1CCCCC1)C(C)(C)C)C(=O)O
3,102,CCC[C@H](NC(=O)[C@@H]1C[C@@H](Oc2cc(-c3ccccc3)nc3cc(OC)ccc23)C=C1C(=O)N[C@H](C(=O)N[C@H](C(=O)OC)C1CCCCC1)C(C)C)C(=O)O
4,67,CCC[C@H](NC(=O)C1CC(Oc2cc(-c3ccccc3)nc3cc(OC)ccc23)C=C1C(=O)N[C@H](C(=O)N[C@H](C(=O)NC)C1CCCCC1)C(C)(C)C)C(=O)O (some centres undefined)
5,30,CCC[C@H](NC(=O)[C@@H]1C[C@@H](Oc2cc(-c3ccccc3)nc3cc(OC)ccc23)C=C1C(=O)N[C@H](C(=O)N[C@H](C(=O)OC)C1CCCCC1)C(C)(C)C)C(=O)O
6,24,C=C[C@@H]1C[C@]1(NC(=O)C1CC(Oc2cc(-c3ccccc3)nc3cc(OC)ccc23)C=C1C(=O)N[C@H](C(=O)N[C@H](C(=O)OC)C1CCCCC1)C(C)C)C(=O)O (some centres undefined)
7,23,C=C[C@@H]1C[C@]1(NC(=O)[C@H]1C[C@H](Oc2cc(-c3ccccc3)nc3cc(OC)ccc23)C=C1C(=O)N[C@H](C(=O)N[C@H](C(=O)NC)C1CCCCC1)C(C)(C)C)C(=O)O
8,16,C=C[C@@H]1C[C@]1(NC(=O)[C@@H]1C[C@@H](Oc2cc(-c3ccccc3)nc3cc(OC)ccc23)C[C@H]1C(=O)N[C@H](C(=O)N[C@H](C(=O)NC)C1CCCCC1)C(C)(C)C)C(=O)O
9,1.3,C=C[C@@H]1C[C@]1(NC(=O)[C@@H]1C[C@@H](Oc2cc(-c3ccccc3)nc3cc(OC)ccc23)C=C1C(=O)N[C@H](C(=O)N[C@H](C(=O)NC)C1CCCCC1)C(C)(C)C)C(=O)O
10,1.1,C=C[C@@H]1C[C@]1(NC(=O)[C@@H]1C[C@@H](Oc2cc(-c3ccccc3)nc3cc(OC)ccc23)C=C1C(=O)N[C@H](C(=O)N[C@H](C(=O)OC)C1CCCCC1)C(C)(C)C)C(=O)O
